Compound activity: PubChem BioAssay, several laboratories
In the library only some 4% were active in any assay of this set; here they are far more common.
iPSC survival up = hiPSC single-cell survival enhancement; ATPlite luminescence; 100% = ROCK inhibitor wells, 0% = DMSO; survival enhancement, % at 20 µM; 360,000 tested, 0.044% active; AID 602274; in the data active = survival enhancement above about 18%;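 note: cells exposed to compounds for 16 hours before the ATP read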
FAS TE block = blocks the thioesterase domain of human fatty acid synthase. P49327. recombinant FAS-TE, OMFH fluorogenic substrate, fluorescence endpoint. inhibition, % at 15 µM. 360,000 tested, 0.67% active. AID 602261;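 active = compounds whose normalised, plate-corrected inhibition of enzyme fluorescence in the single-dose primary screen is 50% or more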;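 note: 0% = DMSO with enzyme and 100% = substrate without enzyme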
Cardio protect = protects H9c2 cardiomyocytes from peroxide injury; 360,000 tested, 0.63% active; protection from H2O2 cell death, % at 20 µM; H2O2 injury protection, ATPLite, 2 h;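 active = compounds giving at least 50% protection of heart cells from peroxide-induced death in the single-dose screen, raw or plate-pattern-corrected value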;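 note: 0% = DMSO wells with peroxide and 100% = DMSO wells without peroxide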
Arr AP2 block = blocks beta-arrestin peptide binding to AP2 adaptin. FITC-arrestin peptide / GST-AP2 beads, flow cytometry; AP2 beta2 appendage carries R879A mutation. inhibition, % at 10 µM. 340,000 tested, 0.31% active. AID 504490;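 active = inhibition above a set limit, near 3 SD of compounds lacking own fluorescence, cut at about 54% in these data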;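 note: plate controls were DMSO wells for no effect and 5 µM unlabelled arrestin peptide for full effect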
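System: GST-AP2 R879A bound to glutathione beads, E. coli-expressed. Also added: 50 nM FITC-arrestin peptide. Schedule: compound with beads 12 min RT, then probe 1 h RT. Signal: bead flow cytometry, FITC channel. Read-out basis: percent response.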
SENP1 FRET inh = inhibitors of human SENP1 SUMO protease catalytic domain; Q9P0U3; recombinant SENP1 catalytic domain, CyPet-SUMO1-YPet FRET cleavage; inhibition, % at 10 µM; 360,000 tested, 0.21% active; AID 624204;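 active = inhibition at least 30% at 10 µM, raw YFP signal under a set limit, fluorescence ratio 0.5 to 1.5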;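 note: 0% = enzyme with DMSO and 100% = no enzyme wells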
Target sequence (Q9P0U3 419-644 limits assumed): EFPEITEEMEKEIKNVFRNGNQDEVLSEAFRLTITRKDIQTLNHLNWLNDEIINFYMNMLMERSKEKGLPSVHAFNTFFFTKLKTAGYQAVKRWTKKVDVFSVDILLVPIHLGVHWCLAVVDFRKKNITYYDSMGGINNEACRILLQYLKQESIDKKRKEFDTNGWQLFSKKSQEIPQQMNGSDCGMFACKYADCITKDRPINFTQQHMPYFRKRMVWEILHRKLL
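Material – human SENP1 catalytic domain · Input – SENP1 enzyme, 20 pM final · Compound dosing – single concentration of 10 µM compound, 0.5% DMSO final · Timing – enzyme reaction for 50 min at room temperature, dark · Measured by – FRET fluorescence in CFP and YFP emission channels · Control set – no-enzyme wells low, DMSO-plus-enzyme wells high control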
NR3A LBD binder = modulates the human NR3A ligand-binding domain; 340,000 tested, 2.5% active; Tm shift relative to glycine control, % at 25 µM; NR3A LBD differential scanning fluorimetry, Tm shift; 0% = protein alone, 100% = glycine-bound protein;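 active = melting temperature shift of at least 10% of the positive control shift, at one fixed dose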
* hit, by the source's call; nt = not tested or not shown.

SMILES | iPSC survival up | FAS TE block | Cardio protect | Arr AP2 block | SENP1 FRET inh | NR3A LBD binder
c1ccc(Cn2c(-c3ccccc3)nc3nc4ccccc4nc32)cc1 | 3.7 | 20.8 | 0.1 | 22.4 | -19.3 | 18.0*
NC(=O)NC[C@@H]1CC[C@@H](Cc2ccc(-c3ccccc3)cc2)O1 | 2.9 | -6.7 | -17.0 | 1.7 | 1.1 | 2.0
CN(C)c1ccc(-c2cc([C@H]3[C@@H]4C=CCC[C@@]4(C)C(=O)N3Cc3ccccc3)ccc2F)cc1 | -3.0 | 27.6 | -4.3 | 1.5 | 47.8* | -11.5
Cc1ccc(S(=O)(=O)Nc2cc(=O)[nH]c(SCc3ccc(Cl)cc3)n2)cc1 | -1.6 | 15.7 | -7.3 | -1.8 | -2.8 | 11.3*
CSCCC(NC(=O)OCc1ccccc1)NC(=O)OCc1ccccc1 | -0.6 | 8.4 | 0.9 | nt | -0.8 | nt
COc1ccc(CNC(=O)COC(=O)CCc2nc3ccccc3c(=O)[nH]2)cc1 | -0.3 | 1.1 | 47.8 | 5.2 | 2.5 | 0.2
CCOC(=O)C1(C)CCN1C(=O)c1ccc2c(c1)CCO2 (configuration not stated) | 0.3 | -7.1 | -5.9 | nt | 2.2 | nt
O=C(Nc1cccs1)Nc1ccc(Br)cc1F | 0.7 | 10.2 | -2.2 | -4.8 | -0.2 | 21.3*
OC(c1cccc(Cl)c1)c1nccc2ccccc12 (configuration not stated) | -0.2 | 4.3 | -3.4 | 4.5 | -0.7 | 3.8
O=S(=O)(c1ccc2nc(-c3ccccc3)[nH]c2c1)N1CCN(c2ccc(Cl)cc2)CC1 | 2.8 | 4.6 | 31.4 | -3.4 | -0.8 | 13.4*
CCOC(=O)[C@]12CCC=C1N(Cc1ccco1)C(=O)[C@H](CC(=O)NCc1cccc3ccccc13)C2 | -0.3 | 2.4 | nt | nt | -7.8 | nt
COc1ccc(OC)c(NC(=O)c2cc(-c3cc(C)cc(C)c3O)n[nH]2)c1 | 0.9 | 3.4 | -4.5 | 22.6 | 0.1 | 20.0*
N#Cc1cccc(NC(=O)CC2CCCCC2)c1 | 4.1 | 9.9 | -1.2 | 0.6 | 1.5 | 12.2*
CC(C)=CCc1c(O)ccc(C(=O)Cc2ccccc2)c1O | -2.2 | -7.9 | -26.4 | 9.0 | 1.5 | 17.5*
O=CNc1cc(-c2ccoc2)cn2c(-c3ccc(F)cc3)cnc12 | 1.6 | 4.7 | -2.4 | nt | -21.2 | nt
Cc1cc(C)cc(NC(=O)Cn2nnc(C(=O)NCc3ccc(F)cc3)c2N)c1 | -0.3 | -12.9 | -11.1 | -5.4 | -1.1 | 33.7*
CN1CCN(c2ccc(CNC(=O)C3(C)Cc4c(-c5ccc6c(c5)OCO6)ccnc4O3)cc2)CC1 (configuration not stated) | -2.3 | -3.6 | -8.4 | nt | -2.1 | nt
COc1cc(/C=N/NC(=O)c2cccnc2)ccc1OS(=O)(=O)c1ccc(C)cc1 | -3.8 | 9.3 | 16.1 | 4.4 | 0.5 | 1.7
O=C(NN=C1CCCCCC1)c1c[nH]c2ccccc12 | -0.2 | 0.5 | 1.0 | 7.8 | 3.3 | 19.6*
CCOc1ccc(C(=O)Nc2cccc(-c3nc4cccnc4o3)c2)cc1Cl | 3.1 | 5.4 | 50.0* | 7.3 | 1.9 | 4.3
O=C(NCC1OCCc2ccccc21)c1ccc(NC(=O)c2ccc(Cl)cc2Cl)cc1 (configuration not stated) | 3.5 | -8.9 | -6.3 | -1.4 | 0.4 | 17.6*
COc1ccc(NC(=S)NC(NC(=O)c2cccc(C)c2)C(Cl)(Cl)Cl)c([N+](=O)[O-])c1 (configuration not stated) | 0.0 | 15.2 | -7.9 | -2.0 | 3.4 | 10.1*
Cc1[nH]nc(SCC(=O)Nc2cccc(O)c2)c1[N+](=O)[O-] | 1.1 | -2.2 | -0.9 | -1.1 | -1.0 | 22.1*
COc1ccc(C(=O)OCC(=O)c2c[nH]c3ccccc23)c(OC)c1 | 0.2 | 4.5 | -4.6 | 6.5 | -6.9 | 0.3
O=C1/C(=C/c2ccncc2)CCC/C1=C\c1ccncc1 | 89.7* | 0.2 | -12.2 | -4.8 | 0.0 | -1.2
SMILES | iPSC survival up | FAS TE block | Cardio protect | Arr AP2 block | SENP1 FRET inh | NR3A LBD binder
O=C(NNC(=O)c1cc2cc(OC(F)(F)F)ccc2[nH]1)c1ccc(Cl)cc1 | 1.8 | -2.4 | -2.6 | 8.8 | -0.6 | 14.4*
C[C@H]1CN([C@@H](C)CO)S(=O)(=O)c2ccc(/C=C/c3ccccc3)cc2O[C@H]1CN(C)C(=O)NC1CCCCC1 | 3.9 | 11.5 | -6.1 | nt | -5.6 | nt
Cc1ccc(S(=O)(=O)Nc2ccc(Cl)cc2)cc1NC(=O)c1cc2c(s1)CCCC2 | 0.7 | 32.0 | -7.6 | 0.9 | 2.6 | 12.3*
O=c1[nH]c(-c2ccncc2)nc2ccccc12 | -1.8 | -15.9 | 39.3 | 0.8 | -1.9 | 1.3
CCCCCNC(=O)C(c1cccc2ccccc12)n1c(=O)c(-c2cc3ccccc3[nH]2)nc2ccccc21 (configuration not stated) | nt | nt | nt | nt | -14.9 | nt
Cc1nc2ccccc2c2oc(C(=O)Nc3ccc4c(c3)OCCO4)cc12 | 2.7 | 6.4 | 99.5* | 14.0 | -1.8 | -3.1
CN(C)C(=O)c1cccc(-c2cnc3c(NC=O)cc(-c4ccc(N(C)C)cc4)cn23)c1 | -0.2 | -5.6 | 14.1 | nt | -9.2 | nt
C/C(=N\Nc1ccc2nncn2n1)c1ccccn1 | -0.7 | -0.7 | 57.7* | 8.3 | 4.2 | -0.5
Cc1cc2nc(-c3nnnn3C3CCCCC3)c(=O)[nH]c2cc1C | -0.3 | 0.9 | nt | nt | -22.4 | nt
CCN1/C(=C/c2ccc3ccccc3[n+]2CCCS(=O)(=O)[O-])C=Cc2cc(C)ccc21 | -0.2 | -1.5 | -9.3 | 15.4 | 2.2 | -3.0
CCOc1ccccc1C(=O)N[C@H](C(=O)OCc1cc(=O)oc2cc(C)ccc12)C(C)C | -0.5 | 31.6 | 1.6 | 14.0 | 0.0 | 14.8*
Oc1ccc(-c2nccc(-c3ccc(Cl)cc3Cl)n2)cc1 | -0.9 | 14.9 | -1.9 | 7.4 | 2.1 | -9.2
O=C(Nc1ccc(Nc2ccccc2)cc1)c1cccc(F)c1 | -0.6 | 22.9 | -9.5 | 11.2 | -0.9 | 29.4*
Cc1ccc(OC(C)C(=O)Nc2ccc(C)c(S(=O)(=O)Nc3ccc(C)cc3C)c2)cc1 (configuration not stated) | 1.3 | 41.8 | -8.5 | 11.7 | 3.7 | 11.6*
CCNC(=O)C1(C)CCCN(Cc2cccc3c(OC)cc(C(=O)OCC)cc23)C1 (configuration not stated) | 0.1 | -3.6 | -1.8 | nt | -0.6 | nt
O=C(Nc1cccc(Cl)c1)Nc1ccc2nccnc2c1 | -0.5 | -38.0 | -0.3 | 5.9 | 0.2 | 35.4*
CCCC(=O)Nc1ccc(-c2ccc(NC(=O)CCC)cc2)cc1 | 0.4 | -10.0 | -0.6 | 4.9 | 2.2 | -6.1
O=C(/C=C/c1ccc2c(c1)OCO2)c1ccc(O)cc1O | -0.7 | 5.7 | -7.8 | -0.7 | 14.9 | 31.8*
CCNC(=O)C1(C)CCCN(C(=O)c2cc(-c3cccs3)oc2C)C1 (configuration not stated) | -1.6 | -4.4 | -21.3 | nt | 1.2 | nt
CCOc1ccc(/C=N/NC(=O)C(O)c2ccccc2)c(O)c1 (configuration not stated) | -0.3 | -1.5 | 51.7* | 3.7 | -4.8 | -1.2
O=C(N/N=C/c1c[nH]c2ccccc12)C1COc2ccccc2O1 (configuration not stated) | -0.5 | -2.4 | 1.2 | -8.5 | -0.3 | 28.1*
O=C(Nc1cccc(C(F)(F)F)c1)C1(c2ccccc2)CC1 | 1.3 | 9.6 | -1.9 | -5.4 | 1.9 | 11.9*
O=S1(=O)CCC(NC(=S)NCCNC(=S)NC2CCS(=O)(=O)C2)C1 (configuration not stated) | -1.7 | -10.3 | 3.1 | -26.9 | 1.6 | 20.5*
CCNC(=O)C[C@@H]1C=C[C@@H](NS(=O)(=O)c2ccc(F)cc2)[C@@H](CO)O1 | nt | nt | nt | nt | -1.2 | nt
COc1ccc(C(O)c2nc(-c3ccccc3)cs2)cc1 (configuration not stated) | 2.7 | 5.2 | -20.3 | nt | -0.1 | nt
